Laboratory results from ChEMBL document CHEMBL2203283, “Novel coumarin derivatives bearing N-benzyl pyridinium moiety: potent and dual binding site acetylcholinesterase inhibitors” (Bioorg Med Chem, 2012).
In brackets after ≈: the same amount, converted by molar mass.

How the values were obtained:
[1] = Selectivity ratio of IC50 for equine serum BuChE to IC50 for electric eel AChE
Outline: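 Ellman assay with electric eel AChE and equine serum BuChE, run by the same method. Compounds are diluted in 0.1 M phosphate buffer, pH 8.0, and preincubated 15 min at 25 °C. Substrate is acetylthiocholine iodide with DTNB, read as absorbance rate at 412 nm over 6 min. Five concentrations are tested in triplicate, with IC50 taken graphically. Ratio = IC50(BuChE)/IC50(AChE).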

[2] = Antioxidant activity of compound assessed as ferric reducing antioxidant power; format: functional
Outline: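 Modified FRAP assay. Reagent mixed from 300 mM acetate buffer pH 3.6, 10 mM TPTZ in 40 mM HCl, and 20 mM ferric chloride hexahydrate solution. Ascorbic acid and BHT served as references.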

[3] = biological target: Acetylcholinesterase (Electrophorus electricus, UniProt O42275); test: Inhibition of electric eel AChE using acetylthiocholine iodide as substrate by Ellman's method
[4] = system: Radical scavenging activity; test: Antioxidant activity of compound assessed as DPPH radical scavenging activity; format: functional
Outline: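 DPPH radical scavenging: compounds at five concentrations across a 0–25 range in methanol, mixed with 0.3 mM DPPH ethanol solution and left 30 min in the dark at room temperature. Absorbance read at 518 nm, with a compound-plus-methanol reading blank and a DPPH-plus-methanol negative control. % inhibition = [(A_B−A_A)/A_B]×100; IC50 calculated; ascorbic acid as reference.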

[5] = biological target: Cholinesterase (Equus caballus, UniProt P81908); test: Inhibition of equine serum BuChE using acetylthiocholine iodide as substrate by Ellman's method
Chain of Cholinesterase (P81908 whole entry): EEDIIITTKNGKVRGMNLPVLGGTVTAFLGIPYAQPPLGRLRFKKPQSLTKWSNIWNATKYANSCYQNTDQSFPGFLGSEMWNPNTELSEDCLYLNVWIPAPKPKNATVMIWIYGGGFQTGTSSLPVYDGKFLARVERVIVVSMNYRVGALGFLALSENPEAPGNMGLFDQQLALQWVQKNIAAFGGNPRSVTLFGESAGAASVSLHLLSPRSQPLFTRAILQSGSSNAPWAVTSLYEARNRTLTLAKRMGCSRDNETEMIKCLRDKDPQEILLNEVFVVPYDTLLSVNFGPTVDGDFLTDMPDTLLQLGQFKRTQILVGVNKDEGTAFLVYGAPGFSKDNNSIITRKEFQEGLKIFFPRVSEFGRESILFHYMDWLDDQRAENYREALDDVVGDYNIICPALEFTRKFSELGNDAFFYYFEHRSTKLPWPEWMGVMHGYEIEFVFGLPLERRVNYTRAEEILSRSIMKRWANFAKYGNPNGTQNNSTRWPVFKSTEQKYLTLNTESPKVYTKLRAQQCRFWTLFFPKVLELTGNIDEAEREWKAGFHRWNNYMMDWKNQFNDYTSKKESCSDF

Chain of Acetylcholinesterase (O42275 whole entry): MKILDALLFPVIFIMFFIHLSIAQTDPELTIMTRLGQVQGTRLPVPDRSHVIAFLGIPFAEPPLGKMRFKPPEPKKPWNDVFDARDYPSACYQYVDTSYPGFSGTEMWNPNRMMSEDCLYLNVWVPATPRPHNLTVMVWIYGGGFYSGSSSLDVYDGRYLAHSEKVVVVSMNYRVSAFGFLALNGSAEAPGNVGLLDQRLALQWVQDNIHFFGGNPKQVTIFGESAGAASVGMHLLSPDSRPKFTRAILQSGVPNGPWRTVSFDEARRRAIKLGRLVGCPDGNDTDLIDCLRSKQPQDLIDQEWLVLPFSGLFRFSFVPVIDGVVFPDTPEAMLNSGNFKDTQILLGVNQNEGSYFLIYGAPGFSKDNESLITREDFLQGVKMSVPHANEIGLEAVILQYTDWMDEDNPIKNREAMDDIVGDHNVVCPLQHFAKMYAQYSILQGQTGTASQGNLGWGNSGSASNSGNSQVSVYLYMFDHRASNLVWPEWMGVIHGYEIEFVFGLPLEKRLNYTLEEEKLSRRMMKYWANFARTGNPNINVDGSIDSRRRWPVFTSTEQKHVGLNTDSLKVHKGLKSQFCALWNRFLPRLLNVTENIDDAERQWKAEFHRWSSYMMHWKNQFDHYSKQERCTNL

SMILES | Ratio IC50 [1] | Activity [2] | IC50 [3] [nM] | IC50 [4] [µg/mL] | IC50 [5] [nM]
COc1cccc2cc(C(=O)/C=C/c3cc[n+](Cc4ccc(Cl)c(Cl)c4)cc3)c(=O)oc12.[Cl-] | 13.6 | < 150 | 440 | > 25 | 5790
COc1cccc2cc(C(=O)/C=C/c3cc[n+](Cc4cccc(F)c4)cc3)c(=O)oc12.[Cl-] | 4470 | < 150 | 0.47 | > 25 | 2100
COc1cccc2cc(C(=O)/C=C/c3cc[n+](Cc4cccc(C#N)c4)cc3)c(=O)oc12.[Br-] | 13.1 | < 150 | 76 | > 25 | 1000
O=C(/C=C/c1cc[n+](Cc2ccc(F)cc2)cc1)c1cc2cc(Br)ccc2oc1=O.[Cl-] | 1070 | < 150 | 0.46 | > 25 | 494
COc1cccc2cc(C(=O)/C=C/c3cc[n+](Cc4ccccc4)cc3)c(=O)oc12.[Cl-] | – | < 150 | – | > 25 | –
COc1cccc2cc(C(=O)/C=C/c3cc[n+](Cc4ccc(F)cc4)cc3)c(=O)oc12.[Cl-] | 1.97 | < 150 | 472 | > 25 | 931
COc1cccc2cc(C(=O)/C=C/c3cc[n+](Cc4cccc(Cl)c4)cc3)c(=O)oc12.[Cl-] | 6.5 | < 150 | 86 | > 25 | 560
O=C(/C=C/c1cc[n+](Cc2ccc(F)cc2)cc1)c1cc2ccccc2oc1=O.[Cl-] | 1.2 | < 150 | 760 | > 25 | 910
COc1cccc2cc(C(=O)/C=C/c3cc[n+](Cc4ccc(CCl)cc4)cc3)c(=O)oc12.[Cl-] | 9.4 | < 150 | 1600 | > 25 | 15100
COc1cccc2cc(C(=O)/C=C/c3cc[n+](Cc4ccccc4F)cc3)c(=O)oc12.[Br-] | 12.6 | < 150 | 26 | > 25 | 329
O=C1O[C@H]([C@@H](O)CO)C(O)=C1O [ASCORBIC ACID] | – | 1890 | – | 3.6 (≈ 20.4 µM) | –
COc1cccc2cc(C(=O)/C=C/c3cc[n+](Cc4c(F)cccc4[N+](=O)[O-])cc3)c(=O)oc12.[Cl-] | 2.1 | < 150 | 330 | > 25 | 685
COc1ccc(C[n+]2ccc(/C=C/C(=O)c3cc4cccc(OC)c4oc3=O)cc2)cc1.[Cl-] | 0.7 | < 150 | 1470 | > 25 | 971
COc1cccc2cc(C(=O)/C=C/c3cc[n+](Cc4ccccc4Cl)cc3)c(=O)oc12.[Cl-] | 272 | < 150 | 0.46 | > 25 | 125
COc1cccc2cc(C(=O)/C=C/c3cc[n+](Cc4cccc(C)c4)cc3)c(=O)oc12.[Cl-] | 14 | < 150 | 800 | > 25 | 11200
COc1cccc2cc(C(=O)/C=C/c3cc[n+](Cc4cccc(Cl)c4Cl)cc3)c(=O)oc12.[Cl-] | 57 | < 150 | 120 | > 25 | 6800
O=C(/C=C/c1cc[n+](Cc2ccccc2F)cc1)c1cc2ccccc2oc1=O.[Cl-] | 1.57 | < 150 | 540 | > 25 | 848
COc1cccc2cc(C(=O)/C=C/c3cc[n+](Cc4ccccc4C)cc3)c(=O)oc12.[Cl-] | 2140 | < 150 | 0.16 | > 25 | 342
COc1cccc2cc(C(=O)/C=C/c3cc[n+](Cc4ccc(C)cc4)cc3)c(=O)oc12.[Cl-] | 7.4 | < 150 | 3650 | > 25 | 27000
O=C(/C=C/c1cc[n+](Cc2ccccc2F)cc1)c1cc2cc(Br)ccc2oc1=O.[Cl-] | 4440 | < 150 | 0.11 | > 25 | 489
